# High-throughput results: PubChem BioAssay, several laboratories
# This is a sample that favours compounds with a hit; in the whole collection about 2% have one here.
# PG9 binder = PG9 antibody binding by small molecule. TR-FRET gp120-PG9 antibody binding. inhibition, % at 6.7 µM. 360,000 tested, 0.43% active; in the data active = inhibition above about 8.5%
# Neddyl block = blocks human cullin neddylation. P61081+Q13564. TR-FRET cullin neddylation, biochemical. calls only at 25 µM. 360,000 tested, 0.58% active; in the data active = inhibition above about 36%
# NR2E3 ag-1 = NR2E3 (human) agonism; Q9Y5X4; GST-NR2E3/biotin-RetCOR TR-FRET, 1536-well; inhibition of corepressor binding, % at 4.78 µM; 320,000 tested, 0.12% active; AID 2300;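 active = percent inhibition above the cutoff of mean plus 3 SD of all tested compounds, set per screening campaign, cut at about 20% in these data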;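 also: 0% = DMSO wells and 100% = biotin wells as full block of FRET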
# Target sequence (Q9Y5X4 whole entry, looked up): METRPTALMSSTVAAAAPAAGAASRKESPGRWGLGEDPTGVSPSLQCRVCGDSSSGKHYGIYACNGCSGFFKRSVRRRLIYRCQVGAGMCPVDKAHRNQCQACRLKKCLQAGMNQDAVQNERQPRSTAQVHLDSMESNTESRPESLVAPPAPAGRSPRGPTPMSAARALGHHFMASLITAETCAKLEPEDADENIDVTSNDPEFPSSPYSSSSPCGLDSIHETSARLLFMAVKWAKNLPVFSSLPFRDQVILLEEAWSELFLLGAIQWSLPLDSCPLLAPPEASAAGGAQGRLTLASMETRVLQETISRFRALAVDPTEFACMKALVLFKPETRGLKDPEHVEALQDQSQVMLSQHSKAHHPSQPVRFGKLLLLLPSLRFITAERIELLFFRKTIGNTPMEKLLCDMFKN
#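 Material: NR2E3–RetCOR corepressor complex / Amount: 1.35 nM GST-NR2E3 / Medium: Tris pH 7.5 / Compound: single nominal compound dose of 4.8 µM / Incubation: 5 h at 4 °C / Technique: TR-FRET, Eu(K)-anti-GST donor, streptavidin-D2 acceptor, ex 340, em 617/671 nm / Read-out basis: percent loss of FRET ratio relative to control wells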
# NR1D1 modulator = modulators of human Rev-erb alpha DNA binding. Rev-erbα–FITC-DNA binding, fluorescence polarization, 90 min. activity, % at 10 µM. 370,000 tested, 0.79% active;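 active = activity above about 14%, limit read from the data; passing the limit was not always enough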;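 also: 0% = DMSO wells with 35 nM protein and 100% = DMSO wells with 750 nM protein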
# NR2E3 ag-2 = human photoreceptor-specific nuclear receptor agonism. Q9Y5X4. CHO-S Gal4-NCOR/VP16-NR2E3 two-hybrid, luciferase. inhibition of corepressor binding, % at 3.98 µM. 360,000 tested, 0.35% active. AID 602229;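 active = inhibition above the mean of all tested compounds plus 3 SD, cut at about 70% in these data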;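 also: 0% = DMSO with NR2E3 transfected cells and 100% = cells lacking NR2E3 construct; higher means lower luciferase signal from less NR2E3 corepressor binding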
# Neddyl conf = confirmation of human cullin neddylation inhibitors. shares compounds with Neddyl block. TR-FRET cullin neddylation biochemical assay. calls only at 25 µM. 1,800 tested, 13% active. AID 652217; in the data active = inhibition above about 40%;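 also: neddylation substrate is the cullin 1 ring ligase complex with SKP2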
# Starred values were filed as active, the others as inactive; i = inactive; . = no result given; + = active, no number.
SMILES,PG9 binder,Neddyl block,NR2E3 ag-1,NR1D1 modulator,NR2E3 ag-2,Neddyl conf
CCOC(=O)c1c(C)[nH]c(C(=O)Nc2cc(OCC)c(N3CCOCC3)cc2OCC)c1C,-4,+,4,-1,-24,i
COc1ccc(-c2cn3cccnc3n2)cc1NS(=O)(=O)c1ccccc1,-2,+,3,2,-9,i
Cc1cc(C)n2nc(C(=O)N3CCCC(N4CCN(c5ccccc5C)CC4)C3)cc2n1 (stereo not given),0,+,.,3,-6,i
O=C(CN1C(=O)NC2(CCCCCC2)C1=O)NCc1ccc(Cl)cc1,0,i,.,2,-22,.
CCCCNC(=O)c1cc2nc(-c3ccccc3)cc(C(F)(F)F)n2n1,0,.,-1,7,-14,.
CN(C)CCNc1nc(-c2ccco2)c2c(c1C#N)CC(C)(C)OC2,-2,+,-1,2,-1,+
COc1cc(/C=N/NC(=O)c2sc3nc(C)cc(C)c3c2N)ccc1O,-3,+,-1,-8,-13,.
CNc1cncc(-c2ccccc2NC(C)=O)n1,0,+,.,-7,5,i
C#CCNC(=O)C[C@H]1C[C@@]2(C(=O)OC)C(=C[C@H](C(C)C)O[C@@H]2C2CC2)N(CCc2ccc(OC)c(OC)c2)C1=O,.,.,.,0,.,.
CC1CC(=O)c2cnc(Nc3cccc(C(F)(F)F)c3)nc2C1 (stereo not given),-1,i,4,-7,-3,.
COc1ccc(CN2CCN(CCCc3ccccc3)C(CCO)C2)c(O)c1 (stereo not given),1,i,-2,-2,15,.
O=C(N/N=C/c1cn(Cc2ccccc2)c2ccccc12)c1cc(O)cc(O)c1,0,+,.,-5,1,+
CCc1nc(Nc2ccncc2)c2oc3ccccc3c2n1,-2,+,-1,-11,-15,.
CC(NC(=O)c1ccccc1O)c1ccccc1 (stereo not given),0,+,0,0,-3,.
Cc1ccc2ccc(C#N)cc2c1O,-4,+,.,2,-24,+
CC(C)C[C@@H]1NC(=O)[C@H]2C[C@]3(c4ccccc4)c4ccccc4N[C@H]3N2C1=O,.,.,.,-1,.,.
COc1cc(C=NNC(=O)c2ccc(NS(=O)(=O)c3cccs3)cc2)cc(Br)c1O,-5,+,.,-2,-34,+
COC(=O)C1=C(C)N(Cc2ccccc2C(F)(F)F)C(=NCc2ccc3c(c2)OCO3)NC1c1ccc(Cl)cc1 (stereo not given),-2,.,.,1,.,.
O=C(CCCCCN1C(=O)C2C3C=CC(C3)C2C1=O)Nc1cc(F)cc(F)c1 (stereo not given),.,.,.,6,.,.
O=S(=O)(Nc1ccc(-c2cn3cccnc3n2)cc1)c1ccccc1,-1,.,4,1,-5,.
Cc1ccc(S(=O)(=O)Nc2cc3c(cc2C#N)OCO3)cc1C(N)=O,0,i,-2,-1,-38,.
CC(C)[N+]1=C2C=CC=CC=C2SC12C([N+](=O)[O-])=CC(=[N+]([O-])[O-])C=C2[N+](=O)[O-] (stereo not given),1,+,0,-1,0,i
Cc1ccc(S(=O)(=O)N2CCOCC2)cc1NC(=O)c1cc(-c2ccccn2)nc2ccccc12,-1,i,3,-6,-16,.
COCCn1cc(C(=O)N2CCCC(C)C2)c2c3ccccc3n(C)c2c1=O (stereo not given),0,+,2,-3,-17,i
CCOC(=O)c1c(N2C(=O)Nc3cc(Cl)c(Cl)cc3N2O)sc2c1CCCCC2,.,i,0,.,92*,.
SMILES,PG9 binder,Neddyl block,NR2E3 ag-1,NR1D1 modulator,NR2E3 ag-2,Neddyl conf
Cc1cc(F)ccc1S(=O)(=O)Nc1ccccc1C(=O)NCc1ccccn1,2,+,2,-5,1,i
CCCn1cnc2c(c1=O)c1nc3ccccc3nc1n2CCc1ccccc1,1,+,5,3,-21,i
CC1CCCCC1NC(=O)c1c(O)nc2ccccn2c1=O (stereo not given),1,+,-3,0,-4,i
O=C(CCNS(=O)(=O)c1ccc(OC(F)(F)F)cc1)N1CCCC1,0,i,.,2,-24,.
COCCn1c(C)cc(/C=N/NC(=O)c2cc3ccccc3cc2O)c1C,.,+,6,.,-32,.
CC(=O)N(C1CC(C)C(C#N)(C#N)C1(C#N)C#N)N(C)C (stereo not given),-2,i,-2,1,-8,.
Cc1ncc(C(=O)O)c(C(=O)O)c1N,-1,+,4,-3,-52,.
CCOC(=O)[C@]12CCCCC/C=C\1N(Cc1ccc(OC)cc1)C(=O)[C@H]2CC(=O)N1CCC(c2ccccc2)CC1,.,.,.,3,.,.
COc1ccc(/C(O)=C2/C(=O)C(=O)N(CCN(C)C)C2c2ccc(C)cc2)cc1Cl (stereo not given),7,i,7,2,-10,.
COc1ccc(-c2cn3cccnc3n2)cc1NC(=O)c1cccs1,0,+,2,-2,17,+
COc1ccc(-c2ccc3nnc(SCC(=O)N4CCCC4)n3n2)cc1,1,+,0,-3,2,.
Cn1c(=O)c2c(nc(Br)n2CC(=O)c2cccs2)n(C)c1=O,2,i,0,0,-5,.
COC(=O)COc1ccc2oc(=O)cc(-c3cc4cccc(OC)c4o3)c2c1,1,+,1,-22,13,i
CC(C)OC(=O)/C(=C/c1ccc2c(c1)c1ccccc1n2C)NC(=O)c1ccccc1,-2,+,-1,9,-50,i
CC(=O)c1sc(C(C)(C)C)cc1NC(=O)/C=C/C(=O)O,0,i,-1,-4,-17,.
COc1ccc2oc(C(=O)OCC(=O)N3CC(C)CC(C)C3)c(C)c2c1 (stereo not given),1,+,-3,6,14,.
C=CCN1C(=O)[C@@H](CC(=O)N2CCCCC2)[C@]2(C(=O)OC)CCCCC=C12,.,.,.,-2,.,.
O=C1OC(C(Cl)(Cl)Cl)Nc2ccccc21 (stereo not given),0,+,.,-11,-14,i
O=C1C2C3C=CC(C3)C2C(=O)N1c1ccc(-c2nc(-c3ccccc3)nc3ccccc23)cc1 (stereo not given),0,.,.,-8,.,.
COc1cc(OC)c(/C=N/N2CCN(c3ccccc3OC)CC2)c(OC)c1,-3,i,1,3,-32,.
CCCNC(=O)c1cc2nc(-c3ccccc3)cc(C(F)(F)F)n2n1,-2,+,3,-4,-34,.
Cc1ccc(C(=O)N(C)Cc2ccc(N3CCOCC3)cc2)cc1S(=O)(=O)NCc1ccccc1,-3,i,3,1,12,.
CN1CCCN(S(=O)(=O)c2ccc3c(c2)CCC(=O)N3)CC1,.,.,.,0,.,.
CCNC(=O)C1CCCN(Cc2ccc(C)c3ccccc23)CC1 (stereo not given),.,i,.,.,-31,.
Cc1cc(C)n(-c2nc(NC(C)(C)C)nc(NC(C)(C)C)n2)n1,0,i,-1,0,105*,.
